Measurements taken from ChEMBL document CHEMBL1157128, “Silica-supported fluoroboric acid (HBF(4)-SiO(2)) catalyzed highly productive synthesis of thiomorpholides as activators of l-asparaginase as well as the antioxidant agent” (Bioorg Med Chem, 2010).
Calls of active or inactive are those of the source. No cut-off for these calls is given here.

Tests used:
[1] = system: Radical scavenging activity; test: Antioxidant activity assessed as DPPH free radical scavenging activity at 1 mM/ml after 30 mins; assay type: functional
Summary of the method: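 DPPH scavenging assay. 1 mM compound stock was mixed with DPPH in methanol (0.5 mL, 0.3 mM) in a 3 mL total mixture and left at room temperature for 30 min. Absorbance was read at 520 nm. Percent activity was calculated as [1 − OD test/OD control] × 100. BHA served as standard.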

[2] = system: L-asparaginase (Erwinia carotovora); test: Binding affinity to Erwinia carotovora L-asparaginase by spectrophotometry; conditions: Pectobacterium carotovorum
[3] = system: L-asparaginase (Erwinia carotovora); test: Ratio of Vmax to Km for Erwinia carotovora L-asparaginase by Lineweaver-Burke plot; conditions: Pectobacterium carotovorum

| Compound | Activity [1] [%] | Activity [2] | KA [2] [µM] | Vmax/Km [3] |
| --- | --- | --- | --- | --- |
| S=C(Cc1ccc2ccccc2c1)N1CCOCC1 | 0 |  |  |  |
| S=C(CCCc1ccccc1)N1CCOCC1 | 0 |  |  |  |
| S=C(Cc1ccccc1)N1CCOCC1 | 24.3 |  |  |  |
| S=C(Cc1ccco1)N1CCOCC1 | 0 |  |  |  |
| COc1ccc(CC(=S)N2CCOCC2)cc1OC | 32.6 | Active | 0.985 | 13.3 |
| Oc1ccccc1CC(=S)N1CCOCC1 | 36.1 |  | 0.625 | 4.04 |
| S=C(Cc1ccc(OCc2ccccc2)cc1)N1CCOCC1 | 25.9 |  |  |  |
| O=[N+]([O-])c1ccc(CC(=S)N2CCOCC2)cc1 | 0 |  |  |  |
| Cc1ccc(CC(=S)N2CCOCC2)cc1 | 21.6 |  |  |  |
| COc1ccc(CC(=S)N2CCOCC2)cc1 | 24.3 | Active | 0.0851 | 6.25 |
| Nc1ccccc1CC(=S)N1CCOCC1 | 0 |  |  |  |
| COc1ccc(O)c(C(C)(C)C)c1.COc1ccc(O)cc1C(C)(C)C | 72.3 |  |  |  |
| S=C(Cc1ccc(Br)cc1)N1CCOCC1 | 0 |  |  |  |
